Results on 31 compounds are retold here after ChEMBL document CHEMBL3632596, “Novel Potent N-Methyl-d-aspartate (NMDA) Receptor Antagonists or σ1 Receptor Ligands Based on Properly Substituted 1,4-Dioxane Ring” (J Med Chem, 2015).

Assay [1] in a line: Displacement of [3H]MK801 from NMDA receptor PCP binding site in guinea pig brain cortex membranes incubated for 120 mins by scintillation counting method. It is filed as cell membranes, Cavia porcellus.
Assay [2] is described as follows: Displacement of [3H]DTG from sigma2 receptor in rat liver membranes incubated for 120 mins by scintillation counting method in presence of pentazocine. It is filed as cell membranes, Membrane. The essentials:
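σ2 binding on rat liver membranes using the nonselective radioligand [3H]-DTG. […] Nonspecific binding defined with 10 µM unlabelled DTG. Affinity reported as Ki.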

The target in assay [3] is T1, Glutamate NMDA receptor; GRIN1/GRIN2A (Homo sapiens, UniProt Q05586+Q12879). In words: Antagonist activity against NR1-1a/NR2A NMDA receptor (unknown origin) expressed in mouse recombinant L(tk-) cells assessed as inhibition of glycine and glutamate induced excitotoxicity incubated for 12 hrs by LDH assay. It is filed as cell-based. The essentials:
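Mouse fibroblast L(tk-) cells stably carrying a dexamethasone-inducible vector encoding GluN1a and GluN2A. Receptor expression was induced with dexamethasone in the presence of ketamine to limit cell damage. Cells were exposed to (S)-glutamate, glycine and a range of test concentrations for 12 h. Cell death was read as LDH released from lysed cells, measured by formazan dye formation.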

Assay [4] addresses Sigma non-opioid intracellular receptor 1 (Cavia porcellus, UniProt Q60492). Description: Displacement of [3H]-(+)-pentazocine from sigma 1 receptor in guinea pig brain membranes incubated for 120 mins by scintillation counting method in the presence of pentazocine. It is filed as cell membranes, Membrane. For orientation: Loss of bound radioactivity is the signal in a displacement assay; it reports binding, not function.

A short description of assay [5]: Selectivity index, ratio of Ki for sigma2 receptor in rat liver membranes to Ki for sigma 1 receptor in guinea pig brain membranes. It is filed as cell membranes.
The test system of assay [6] is Mus musculus. In words: Potentiation of morphine-induced antinociception in CD-1 mouse assessed as increase in latency time at 50 mg/kg, sc dosed 30 mins before morphine injection and measured 60 mins post morphine injection by hot plate test. The assay is classed as functional, organism-based. Background: In hot-plate and tail-flick tests a longer latency is read as antinociception.

Assay [7] concerns Mus musculus. In words: Antinociceptive activity in CD-1 mouse assessed as increase in latency time at 50 mg/kg, sc incubated for 30 mins by hot plate test. The assay is classed as functional, organism-based. The essentials: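 Hot plate test in mice with test compound given alone s.c. at doses up to 50 mg/kg. Reaction latency read out as %MPE.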
In assay [8] the test system is Mus musculus. Description: Potentiation of morphine-induced antinociception in CD-1 mouse assessed as increase in latency time at 30 mg/kg, sc dosed 30 mins before morphine injection and measured 30 to 90 mins post morphine injection by hot plate test. It is filed as functional, organism-based.
Assay [9] deals with T1, Glutamate NMDA receptor; GRIN1/GRIN2A. In words: Binding affinity to NMDA receptor (unknown origin). It is filed as protein-complex assay. Summed up: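 PCP site of the NMDA receptor in pig brain cortex membranes. Competition binding against [3H]-(+)-MK-801. Nonspecific binding was defined with a large excess of unlabelled (+)-MK-801. Values are reported as Ki.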

Molecules are shown by their SMILES. pIC50, pKi: −log10 of the molar value. Active and inactive are the calls of the source. The calls are words filed in the database; no cut-off is given here.

Sequence of Sigma non-opioid intracellular receptor 1 (Q60492 whole entry): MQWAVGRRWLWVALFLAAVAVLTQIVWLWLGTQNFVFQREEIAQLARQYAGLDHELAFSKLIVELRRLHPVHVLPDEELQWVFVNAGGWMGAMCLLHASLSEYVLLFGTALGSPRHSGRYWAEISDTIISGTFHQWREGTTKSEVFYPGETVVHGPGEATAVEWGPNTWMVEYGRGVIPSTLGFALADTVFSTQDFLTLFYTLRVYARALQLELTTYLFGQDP
T1 sequence (Q12879 whole entry, other chains not shown): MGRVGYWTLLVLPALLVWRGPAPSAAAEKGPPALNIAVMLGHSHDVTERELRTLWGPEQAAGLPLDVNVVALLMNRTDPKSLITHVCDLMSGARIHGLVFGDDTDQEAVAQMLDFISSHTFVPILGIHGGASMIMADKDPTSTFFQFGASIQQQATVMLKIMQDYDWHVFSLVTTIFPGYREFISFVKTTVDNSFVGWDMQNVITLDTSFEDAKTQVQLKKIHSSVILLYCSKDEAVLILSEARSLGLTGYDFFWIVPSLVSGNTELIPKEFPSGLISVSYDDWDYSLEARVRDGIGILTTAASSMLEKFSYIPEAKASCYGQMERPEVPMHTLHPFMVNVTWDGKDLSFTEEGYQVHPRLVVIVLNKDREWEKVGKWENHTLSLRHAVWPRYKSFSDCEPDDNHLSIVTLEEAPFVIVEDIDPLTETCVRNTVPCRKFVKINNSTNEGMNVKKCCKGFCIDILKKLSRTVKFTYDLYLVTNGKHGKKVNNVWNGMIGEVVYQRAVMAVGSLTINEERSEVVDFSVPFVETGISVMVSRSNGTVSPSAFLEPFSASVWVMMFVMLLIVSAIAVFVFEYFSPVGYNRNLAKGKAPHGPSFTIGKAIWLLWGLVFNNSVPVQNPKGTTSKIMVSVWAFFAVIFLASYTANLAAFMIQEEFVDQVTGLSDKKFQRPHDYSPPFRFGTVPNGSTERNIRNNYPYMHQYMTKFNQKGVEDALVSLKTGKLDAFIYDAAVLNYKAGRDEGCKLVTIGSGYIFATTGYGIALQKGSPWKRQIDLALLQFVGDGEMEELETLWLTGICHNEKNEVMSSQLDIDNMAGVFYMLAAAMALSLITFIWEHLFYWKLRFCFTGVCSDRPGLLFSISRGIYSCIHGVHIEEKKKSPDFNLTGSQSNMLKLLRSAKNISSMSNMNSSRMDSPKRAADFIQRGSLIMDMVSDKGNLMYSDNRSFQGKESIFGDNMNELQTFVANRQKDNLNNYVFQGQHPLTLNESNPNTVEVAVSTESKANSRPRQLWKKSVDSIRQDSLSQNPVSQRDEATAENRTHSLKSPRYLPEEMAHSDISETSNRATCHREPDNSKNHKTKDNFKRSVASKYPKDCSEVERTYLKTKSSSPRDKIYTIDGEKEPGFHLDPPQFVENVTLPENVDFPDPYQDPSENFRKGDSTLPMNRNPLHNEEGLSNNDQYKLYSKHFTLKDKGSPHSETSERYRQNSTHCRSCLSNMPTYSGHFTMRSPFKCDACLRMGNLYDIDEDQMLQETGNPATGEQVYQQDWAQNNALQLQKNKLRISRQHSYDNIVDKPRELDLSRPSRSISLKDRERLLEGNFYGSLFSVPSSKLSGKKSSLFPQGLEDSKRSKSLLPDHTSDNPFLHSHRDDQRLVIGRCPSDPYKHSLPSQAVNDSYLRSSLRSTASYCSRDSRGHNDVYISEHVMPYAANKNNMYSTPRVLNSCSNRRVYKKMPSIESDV

As usually defined, the pKi is the negative decadic logarithm of the Ki, by convention in mol/L. What is called pIC50 is the IC50 on a negative log10 scale, so that one unit is a factor of ten. For `NCC1COCC(c2ccccc2)(c2ccccc2)O1` (stereo not given), the negative logarithm of the Ki (pKi) in assay [1] is 6.15; in assay [2], 5.24; in [4], less than 5.00. In assay [3], the pIC50 was 7.62.

Turning to `NCCC1COCC(c2ccccc2)(c2ccccc2)O1` (stereo not given), the pKi in [1], in [2] and in assay [4] was less than 5.00 throughout.

Take `NCC1COC(c2ccccc2)(c2ccccc2)CO1` (stereo not given): the values for the negative-log Ki (pKi) in [1], in assay [2] and in [4] were less than 5.00, less than 5.00 and 5.85, respectively.

With `NCCC1COC(c2ccccc2)(c2ccccc2)CO1` (stereo not given), the pKi in assay [1], in assay [2] and in assay [4] was less than 5.00 in each case.

Regarding `c1ccc(CNCC2COCC(c3ccccc3)(c3ccccc3)O2)cc1` (stereo not given), the pKi in assay [1] was less than 5.00; in assay [2] it was 5.80; in assay [4] it was 5.31.

For `c1ccc(CNCCC2COCC(c3ccccc3)(c3ccccc3)O2)cc1` (stereo not given), the pKi in assay [1] is less than 5.00; in assay [2], less than 5.00; in [4], 6.30.

For `c1ccc(CNCC2COC(c3ccccc3)(c3ccccc3)CO2)cc1` (stereo not given), the Ratio Ki in assay [5] was determined as 136. For the same compound, the figures for the negative-log Ki (pKi) in assay [1], in [2] and in assay [4] were less than 5.00, 6.00 and 8.13, respectively. The outcome in the assay on Mus musculus [6] was Active. Besides, the result with Mus musculus [7] and in the assay on Mus musculus [8] was inactive.

For `c1ccc(CNCCC2COC(c3ccccc3)(c3ccccc3)CO2)cc1` (stereo not given), the negative-log Ki (pKi) in assay [1] is less than 5.00; in assay [2] it was 6.08; in [4], 6.53.

As for `c1ccc(CNCC2CCOC(c3ccccc3)(c3ccccc3)O2)cc1` (stereo not given), the pKi in assay [1] was less than 5.00; in assay [2] it was 6.95; in assay [4], 5.52.

In the case of `NC[C@@H]1COC[C@H](c2ccccc2)O1` (racemic), the negative-log Ki (pKi) in assay [1], in assay [2] and in assay [4] was less than 5.00 throughout.

As to `NC[C@H]1COC[C@H](c2ccccc2)O1` (racemic), the pKi in assay [1], in assay [2] and in assay [4] was less than 5.00 throughout.

For the compound `CC[C@]1(c2ccccc2)COC[C@@H](CN)O1` (racemic), the negative-log Ki (pKi) in [1], in [2] and in assay [4] was less than 5.00 in each case.

Consider `CC[C@]1(c2ccccc2)COC[C@H](CN)O1` (racemic), for which the pKi in [1], in [2] and in assay [4] was less than 5.00 each time.

Turning to `NC[C@@H]1COC[C@@](c2ccccc2)(C2CCCCC2)O1` (racemic), the negative logarithm of the Ki (pKi) in assay [1] was 6.05; in [2], less than 5.00; in assay [4], less than 5.00. Besides, the negative-log IC50 (pIC50) in [3] is 7.15.

`NC[C@H]1COC[C@@](c2ccccc2)(C2CCCCC2)O1` (racemic): the pKi in [1] is 6.38; in assay [2], 5.60; in assay [4], less than 5.00. For the same compound, the pIC50 in [3] was 7.75.

Take `NC[C@@H]1CO[C@H](c2ccccc2)CO1` (racemic): the pKi in assay [1], in assay [2] and in assay [4] was less than 5.00 in each case.

For `NC[C@H]1CO[C@H](c2ccccc2)CO1` (racemic), the pKi in assay [1], in [2] and in assay [4] was less than 5.00 in each case.

On to `c1ccc(CNC[C@@H]2COC[C@H](c3ccccc3)O2)cc1` (racemic), for which the pKi in assay [1] was less than 5.00; in [2], less than 5.00; in [4], 6.81.

Take `c1ccc(CNC[C@H]2COC[C@H](c3ccccc3)O2)cc1` (racemic): the figures for the pKi in assay [1], in assay [2] and in assay [4] were less than 5.00, 5.37 and 6.27, respectively.

Regarding `CC[C@]1(c2ccccc2)COC[C@@H](CNCc2ccccc2)O1` (racemic), the pKi was less than 5.00 in [1], less than 5.00 in assay [2] and 6.27 in assay [4].

As to `CC[C@]1(c2ccccc2)COC[C@H](CNCc2ccccc2)O1` (racemic), the negative logarithm of the Ki (pKi) in assay [1] was less than 5.00; in assay [2] it was less than 5.00; in assay [4] it was 6.22.

On to `c1ccc(CNC[C@@H]2COC[C@@](c3ccccc3)(C3CCCCC3)O2)cc1` (racemic), for which the pKi in assay [1] was less than 5.00; in assay [2] it was 5.31; in [4] it was 5.82.

With `c1ccc(CNC[C@H]2COC[C@@](c3ccccc3)(C3CCCCC3)O2)cc1` (racemic), the pKi in [1] was less than 5.00; in assay [2] it was less than 5.00; in assay [4], 5.57.

Consider `c1ccc(CNC[C@@H]2CO[C@H](c3ccccc3)CO2)cc1` (racemic), for which the negative logarithm of the Ki (pKi) in assay [1] was less than 5.00; in assay [2], 6.16; in [4], 6.72.

For the compound `c1ccc(CNC[C@@H]2CO[C@@H](c3ccccc3)CO2)cc1` (racemic), the Ratio Ki in assay [5] is greater than 270. For the same compound, the negative-log Ki (pKi) in [1] is less than 5.00; in assay [2], less than 5.00; in assay [4], 7.43.

For `c1ccc(CNC[C@@H]2CCO[C@H](c3ccccc3)O2)cc1` (racemic), the pKi in assay [1] is less than 5.00; in assay [2], 6.76; in assay [4], 6.50.

As to `c1ccc(C2(c3ccccc3)OC[C@H]([C@@H]3CCCCN3)O2)cc1` [DEXOXADROL], the pIC50 in assay [3] is 8.01. For the same compound, the pKi in assay [9] is […].

`Cc1ccccc1NC(=N)Nc1ccccc1C` [DITOLYLGUANIDINE]: the pKi in assay [2] is 7.19.

Regarding `CN[C@]1(c2ccccc2Cl)CCCCC1=O` [ESKETAMINE], in assay [1], the pKi is 6.38. Further, the pIC50 in [3] was 7.94.

Regarding `CC[C@]1(c2ccccc2)OC[C@H]([C@@H]2CCCCN2)O1` [ETOXADROL], the negative-log Ki (pKi) in [1] and in assay [9] was 7.66 throughout.

`c1ccc(C2(N3CCCCC3)CCCCC2)cc1` [PHENCYCLIDINE] showed a negative logarithm of the Ki (pKi) in assay [1] of 7.55. Further, in assay [3], the negative logarithm of the IC50 (pIC50) was 7.93.
